# PubChem BioAssay
# Calls of active or inactive are those of the source.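 How the source made its calls, unless noted: active means viability at or below 10% of carrier control in both of two separate runs; inconclusive means viability at or below 10% in only one of the two runs; inactive means the rest.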
# How the values were obtained:
# [1] = reducers of endogenous Her2 protein level, primary screen, SKBR3 breast tumor cells, AlphaScreen, ATP viability (AID 461;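 active means Her2 level under about 52% in both replicate screens, with viability over 70% of control, limit read from the data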;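 on Her2 level: lower value means less Her2 protein in the cells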;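 on viability: percent of carrier control wells set as 100% viability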); details: 18-24 h, measured here: SKBR3 viability, ATP luminescence, at 10 µM
# [2] = molecular target: Receptor tyrosine-protein kinase erbB-2 (Homo sapiens) (UniProt P04626); assay: as above; details: 18-24 h, at 10 µM, stronger effect = lower value
# [3] = SK-BR-3 cell growth inhibitors, pilot screen, 24 h, human (AID 572); details: SK-BR-3 viability, CellTiter-Glo luminescence, at 10 µM, stronger effect = lower value;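 further: compound exposure lasted between 18 and 24 h rather than exactly 24 h; 100% = carrier-treated control wells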
# [4] = HUVEC growth inhibition – cell-based, human, primary screen (AID 575;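 active means viability at or below 30% in both replicate assays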;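 further: 100% = median of untreated cell wells with 0.1% DMSO on each plate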); details: HUVEC proliferation, CellTiter-Glo luminescence, 72 h; at 10 µM; stronger effect = lower value
# Outline: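 System – primary HUVEC, no more than 12 passages · Medium – Low-serum (2% FBS) EBM, supplemented · Times – 72 h exposure, 37 °C, 5% CO2, 30 min RT equilibration · Measured by – luminescent ATP assay · Read-out – % viability relative to median vehicle-well signal on each plate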
# [5] = growth inhibitors of H69AR lung tumor, primary screen, human, duplicate replicates (AID 580;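 active means viability at or under a set limit in both replicates, limit being median viability minus 3 SD, cut at about 48% in these data, passing the limit was not always enough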;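 further: 100% = mean luminescence of untreated wells and 0% = no signal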); details: H69AR lung tumor cells viability, ATP luminescence, 72 h; at 10 µM; stronger effect = lower value
# [6] = reversal of MRP1-mediated doxorubicin resistance, pilot screen, H69AR cells, doxorubicin co-treatment (AID 601;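 active means viability loss from added drug above about 55%, and viability with drug at most 40%, in both replicates, limit read from the data, passing the limit was not always enough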); details: CellTiter-Glo, 72 h, at 10 µM; for differential viability (reversal): stronger effect = higher value
# [7] = 384-well plate pilot, post-Golgi transport modulator project, inhibition of yeast transport mutant growth (AID 636; in the data active means inhibition above about 31%); details: absorbance 615 nm, about 18 h, stronger effect = higher value
# [8] = growth suppression of yeast trafficking mutant, preliminary HTS, modulators of trafficking downstream of Golgi apparatus project, 1536-format plate, OD 615 nm (AID 637; in the data active means inhibition above about 30%); details: yeast transport mutant growth, absorbance 615 nm, 18 h; stronger effect = higher value
# [9] = H69AR cells + 2 uM doxorubicin, measured here: viability with 2 uM doxorubicin, stronger effect = lower value
# [10] = H69AR cells, compound alone cytotoxicity
# Sequence of Receptor tyrosine-protein kinase erbB-2 (Homo sapiens) (P04626 whole entry, looked up): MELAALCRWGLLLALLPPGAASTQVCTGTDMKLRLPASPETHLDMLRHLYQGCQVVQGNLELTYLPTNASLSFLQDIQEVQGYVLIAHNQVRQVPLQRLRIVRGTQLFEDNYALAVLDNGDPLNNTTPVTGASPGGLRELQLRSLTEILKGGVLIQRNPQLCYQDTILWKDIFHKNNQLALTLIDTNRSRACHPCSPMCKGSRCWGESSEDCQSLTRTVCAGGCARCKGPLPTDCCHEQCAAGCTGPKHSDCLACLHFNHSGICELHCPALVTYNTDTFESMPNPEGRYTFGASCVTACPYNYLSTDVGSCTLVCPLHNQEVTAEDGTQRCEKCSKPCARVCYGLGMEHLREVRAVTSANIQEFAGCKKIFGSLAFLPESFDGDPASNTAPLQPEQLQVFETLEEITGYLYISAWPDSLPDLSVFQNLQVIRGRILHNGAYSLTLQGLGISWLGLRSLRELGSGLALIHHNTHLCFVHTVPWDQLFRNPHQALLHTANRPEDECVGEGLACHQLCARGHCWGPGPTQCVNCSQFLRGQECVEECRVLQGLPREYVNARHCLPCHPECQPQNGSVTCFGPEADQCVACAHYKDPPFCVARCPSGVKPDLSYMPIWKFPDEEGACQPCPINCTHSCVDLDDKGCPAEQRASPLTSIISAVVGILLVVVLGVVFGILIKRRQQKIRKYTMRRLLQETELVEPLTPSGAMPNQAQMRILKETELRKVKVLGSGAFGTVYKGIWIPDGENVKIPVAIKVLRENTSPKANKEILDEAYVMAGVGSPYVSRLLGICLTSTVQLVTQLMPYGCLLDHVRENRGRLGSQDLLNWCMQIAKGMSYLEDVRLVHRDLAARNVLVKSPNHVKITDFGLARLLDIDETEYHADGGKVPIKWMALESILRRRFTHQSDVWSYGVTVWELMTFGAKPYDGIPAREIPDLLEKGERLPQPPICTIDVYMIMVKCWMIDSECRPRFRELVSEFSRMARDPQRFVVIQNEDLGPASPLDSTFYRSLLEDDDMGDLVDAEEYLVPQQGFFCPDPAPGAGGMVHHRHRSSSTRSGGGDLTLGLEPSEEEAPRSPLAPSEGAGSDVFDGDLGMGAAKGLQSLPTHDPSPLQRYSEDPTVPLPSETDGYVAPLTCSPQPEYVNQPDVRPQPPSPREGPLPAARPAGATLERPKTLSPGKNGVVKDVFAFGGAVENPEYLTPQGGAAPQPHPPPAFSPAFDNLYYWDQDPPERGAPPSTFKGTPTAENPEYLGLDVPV
SMILES,viability [1] [%],Her2 level [2],viability [3],viability [4],viability [5],differential viability (reversal) ([6]; H69AR cells + 2 uM doxorubicin),"viability [6, 9] [%]","viability [6, 10] [%]",inhibition [7],inhibition [8]
CCc1nc2scc(-c3ccccc3)c2c(=O)n1N,136,119% (inactive),136% (inactive),84% (inactive),88.4% (inactive),-8.11% (inactive),96.5,88.4,-1.33% (inactive),-3.97% (inactive)
Cc1cc(NC(=O)c2cc3ccccc3o2)cc(C)c1OCC(=O)N1CCOCC1,92.5,102% (inactive),92.5% (inactive),90.6% (inactive),90.3% (inactive),0.745% (inactive),89.5,90.3,-6.89% (inactive),-1.8% (inactive)
O=c1c(F)cn(C2CCCO2)c(=O)n1Cc1c(F)cccc1Cl (stereo not given),94.5,94% (inactive),94.5% (inactive),92.8% (inactive),91.1% (inactive),-2.1% (inactive),93.2,91.1,-0.13% (inactive),-8.39% (inactive)
O=C(Nc1ccccc1N1CCN(c2ccc(F)cc2)CC1)c1ccccc1,95,96% (inactive),95% (inactive),78.5% (inactive),93.8% (inactive),9.15% (inactive),84.6,93.8,-5.87% (inactive),4.13% (inactive)
CCCNC(=O)NC(C(=O)OC)C12CC3CC(CC(C3)C1)C2 (stereo not given),101,76.5% (inactive),101% (inactive),80.4% (inactive),102% (inactive),10.1% (inactive),91.6,102,-5% (inactive),-1.5% (inactive)
CC(C)(C)NC(=O)Nc1ccccc1C(N)=O,110,108% (inactive),110% (inactive),103% (inactive),110% (inactive),7.05% (inactive),103,110,-2.27% (inactive),-5% (inactive)
CCc1nnc2sc(-c3cc(-c4ccccc4)nc4ccccc34)nn12,71,65% (inactive),71% (inactive),75.5% (inactive),86.9% (inactive),-0.185% (inactive),87.1,86.9,-1.82% (inactive),1% (inactive)
CCCn1nnnc1SCC(=O)c1ccc2c(c1)OCCO2,90,108% (inactive),90% (inactive),110% (inactive),106% (inactive),13.4% (inactive),92.8,106,2.67% (inactive),10.7% (inactive)
CCCn1c(NCc2ccc3c(c2)OCO3)nc2ccccc21,94,85% (inactive),94% (inactive),80.1% (inactive),97.2% (inactive),12.3% (inactive),84.9,97.2,-5.6% (inactive),-1.13% (inactive)
CCn1c(=O)cc(OCC(=O)NCCCN2CC(C)CC(C)C2)c2ccccc21 (stereo not given),101,81% (inactive),101% (inactive),81.3% (inactive),74.7% (inactive),-0.8% (inactive),75.5,74.7,-7.24% (inactive),-2.55% (inactive)
Cc1ccc(S(=O)(=O)Cc2ccc(C(=O)NCCCN3CCN(C)CC3)o2)cc1,104,99.5% (inactive),104% (inactive),96.9% (inactive),103% (inactive),11% (inactive),92.1,103,-0.66% (inactive),-5.64% (inactive)
Cc1cc(C)nc(NC(=O)c2ccc(OC(C)C)cc2)n1,102,90% (inactive),102% (inactive),95.8% (inactive),104% (inactive),14.3% (inactive),90.2,104,-6.03% (inactive),-4.13% (inactive)
CC(C)(C)NC(=O)COC(=O)c1ccc(O)cc1,100,104% (inactive),100% (inactive),103% (inactive),98.9% (inactive),-3.93% (inactive),103,98.9,-2.99% (inactive),-1.27% (inactive)
CC(=O)N1CCN(c2ccc(S(=O)(=O)N3CCCCC3)cn2)CC1,97,89.5% (inactive),97% (inactive),101% (inactive),88.6% (inactive),3.99% (inactive),84.6,88.6,-0.39% (inactive),-0.16% (inactive)
CC(c1nnc(SCC(=O)Nc2sccc2C#N)n1-c1ccc(Cl)cc1)N(C)C (stereo not given),103,74% (inactive),103% (inactive),91.8% (inactive),75.4% (inactive),-5.88% (inactive),81.2,75.4,-3.68% (inactive),0.79% (inactive)
CC(=O)c1cc(-c2ccc(F)cc2)n(CCC(=O)Nc2cc(C)[nH]n2)c1C,105,82.5% (inactive),105% (inactive),102% (inactive),104% (inactive),18.3% (inactive),85.5,104,-6.62% (inactive),2.46% (inactive)
